# Reference: ChEMBL document CHEMBL1134307, “trans-4-[4-(Methoxyphenyl)cyclohexyl]-1-arylpiperazines: a new class of potent and selective 5-HT(1A) receptor ligands as conformationally constrained analogues of 4-[3-(5-methoxy-1,2,3,4-tetrahydronaphthalen-1-yl)propyl]-1-arylpiperazines” (J Med Chem, 2001)
# Columns and labels:
# [1] = molecular target: T1, 5-hydroxytryptamine receptor 1A (Homo sapiens) (UniProt P08908); assay: Maximal stimulation was expressed as percentage of the maximal 5-HT response in the [35S]GTP-gamma-S, binding assay on 5-hydroxytryptamine 1A receptor; format: functional
# T1 sequence (whole entry): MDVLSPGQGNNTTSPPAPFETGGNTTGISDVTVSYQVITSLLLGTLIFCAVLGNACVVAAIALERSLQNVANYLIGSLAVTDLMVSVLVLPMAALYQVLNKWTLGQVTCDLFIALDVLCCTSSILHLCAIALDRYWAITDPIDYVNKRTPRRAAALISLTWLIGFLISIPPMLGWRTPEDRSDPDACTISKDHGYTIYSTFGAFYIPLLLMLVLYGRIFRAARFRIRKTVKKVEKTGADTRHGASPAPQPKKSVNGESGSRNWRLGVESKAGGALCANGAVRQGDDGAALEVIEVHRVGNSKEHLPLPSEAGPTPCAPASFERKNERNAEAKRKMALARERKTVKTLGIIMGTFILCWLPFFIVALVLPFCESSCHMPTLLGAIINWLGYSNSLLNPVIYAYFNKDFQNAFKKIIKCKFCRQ
# In short: (§1)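 Membranes of HeLa cells expressing human 5-HT1A, in 20 mM HEPES, 3 mM MgCl2, 120 mM NaCl pH 7.4. Preincubated 20 min at 30 °C with 30 µM GDP and drug (0.1 nM–100 µM) or 5-HT as reference curve. [35S]GTPγS (200–250 pM) then added for 30 min at 30 °C. Nonspecific binding with 10 µM GTPγS. Curves fitted by ALLFIT to give Emax and pD2 (−log EC50).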
# [2] = molecular target: T2, 5-hydroxytryptamine receptor 1A (Rattus norvegicus) (UniProt P19327); assay: Agonistic activity (induction of forepaw treading in rats)on postsynaptic 5-hydroxytryptamine 1A receptor while iv administration; format: functional, organism-based
# T2 sequence (whole entry): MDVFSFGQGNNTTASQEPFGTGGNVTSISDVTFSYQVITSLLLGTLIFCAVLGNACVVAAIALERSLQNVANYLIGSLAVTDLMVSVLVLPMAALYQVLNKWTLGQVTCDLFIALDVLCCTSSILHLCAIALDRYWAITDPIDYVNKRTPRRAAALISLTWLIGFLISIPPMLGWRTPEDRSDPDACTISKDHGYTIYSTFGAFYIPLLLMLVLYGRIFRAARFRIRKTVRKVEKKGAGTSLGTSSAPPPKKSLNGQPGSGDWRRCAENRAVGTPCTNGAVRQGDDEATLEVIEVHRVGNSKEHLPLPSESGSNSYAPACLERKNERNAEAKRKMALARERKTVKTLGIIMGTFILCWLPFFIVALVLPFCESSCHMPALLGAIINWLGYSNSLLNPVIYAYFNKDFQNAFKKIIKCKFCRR
# In short: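 Male Sprague Dawley rats (175–200 g), iv injection; vehicle DMF 20% v/v plus Tween 80 10% v/v in water, or water for the reference agonist. Rats placed singly 10–15 min beforehand, 4–8 per dose. A blind observer scored fore-paw treading in 30 s sessions every 3 min from 3 to 15 min.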
# [3] = molecular target: T1, 5-hydroxytryptamine receptor 1A (Homo sapiens); assay: Potency (pD2) for the stimulation of [35S]GTP-gamma-S, binding on 5-hydroxytryptamine 1A receptor; format: functional; in short: as §1
# [4] = Selectivity expressed as a ratio of affinity against Alpha 1A-Adrenoceptor to that of 5-HT1A receptor
# [5] = Selectivity expressed as a ratio of affinity against Alpha 1b-Adrenoceptor to that of 5-HT1A receptor
# [6] = Selectivity expressed as a ratio of affinity against Alpha 1d-Adrenoceptor to that of 5-HT1A receptor
# [7] = molecular target: T3, 5-hydroxytryptamine receptor 1A (Rattus norvegicus, UniProt P19327); assay: Binding was determined on 5-hydroxytryptamine 1A receptor in rat hippocampal membranes; format: cell membranes, Hippocampus
# T3 sequence (P19327 whole entry): T2 sequence (whole entry)
# In short: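 Hippocampus from male Wistar Hannover rats, homogenized in 50 mM Tris pH 7.6, washed, and preincubated 10 min at 37 °C. Ki given as mean ± SEM.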
# [8] = molecular target: T4, Adrenergic receptor alpha-1 (Rattus norvegicus, UniProt P15823+P23944+P43140); assay: Binding affinity towards alpha-1 adrenergic receptor in rat cortical membranes; format: cell membranes
# T4 sequence (P15823 whole entry): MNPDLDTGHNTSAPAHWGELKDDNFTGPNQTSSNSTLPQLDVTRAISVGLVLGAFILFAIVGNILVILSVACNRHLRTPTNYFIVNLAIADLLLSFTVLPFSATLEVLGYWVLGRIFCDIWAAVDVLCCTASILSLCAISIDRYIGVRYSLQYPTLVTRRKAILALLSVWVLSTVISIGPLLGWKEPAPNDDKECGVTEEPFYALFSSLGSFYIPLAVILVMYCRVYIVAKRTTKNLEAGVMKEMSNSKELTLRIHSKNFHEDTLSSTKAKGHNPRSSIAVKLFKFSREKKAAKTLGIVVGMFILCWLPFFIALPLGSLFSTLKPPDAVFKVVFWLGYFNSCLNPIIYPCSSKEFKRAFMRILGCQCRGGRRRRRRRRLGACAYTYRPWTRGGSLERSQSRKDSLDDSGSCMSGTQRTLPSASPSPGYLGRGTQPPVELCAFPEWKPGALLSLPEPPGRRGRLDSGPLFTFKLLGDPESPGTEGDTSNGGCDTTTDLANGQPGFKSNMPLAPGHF
# T4 sequence (P23944 whole entry): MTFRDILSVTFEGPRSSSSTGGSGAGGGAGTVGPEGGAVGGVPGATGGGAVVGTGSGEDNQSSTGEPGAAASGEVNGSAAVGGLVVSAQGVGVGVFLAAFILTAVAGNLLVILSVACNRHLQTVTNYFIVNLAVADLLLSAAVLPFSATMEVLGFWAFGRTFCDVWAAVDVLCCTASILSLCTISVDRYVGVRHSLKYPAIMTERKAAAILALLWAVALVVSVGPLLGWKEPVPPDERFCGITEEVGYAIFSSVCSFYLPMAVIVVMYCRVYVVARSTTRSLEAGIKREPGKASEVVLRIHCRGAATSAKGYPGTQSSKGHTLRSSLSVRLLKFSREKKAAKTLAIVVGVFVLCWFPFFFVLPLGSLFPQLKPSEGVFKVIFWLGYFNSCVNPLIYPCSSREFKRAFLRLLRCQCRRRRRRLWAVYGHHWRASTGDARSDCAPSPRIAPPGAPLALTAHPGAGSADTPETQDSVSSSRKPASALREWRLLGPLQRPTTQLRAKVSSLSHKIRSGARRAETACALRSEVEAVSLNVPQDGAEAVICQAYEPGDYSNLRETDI
# T4 sequence (P43140 whole entry): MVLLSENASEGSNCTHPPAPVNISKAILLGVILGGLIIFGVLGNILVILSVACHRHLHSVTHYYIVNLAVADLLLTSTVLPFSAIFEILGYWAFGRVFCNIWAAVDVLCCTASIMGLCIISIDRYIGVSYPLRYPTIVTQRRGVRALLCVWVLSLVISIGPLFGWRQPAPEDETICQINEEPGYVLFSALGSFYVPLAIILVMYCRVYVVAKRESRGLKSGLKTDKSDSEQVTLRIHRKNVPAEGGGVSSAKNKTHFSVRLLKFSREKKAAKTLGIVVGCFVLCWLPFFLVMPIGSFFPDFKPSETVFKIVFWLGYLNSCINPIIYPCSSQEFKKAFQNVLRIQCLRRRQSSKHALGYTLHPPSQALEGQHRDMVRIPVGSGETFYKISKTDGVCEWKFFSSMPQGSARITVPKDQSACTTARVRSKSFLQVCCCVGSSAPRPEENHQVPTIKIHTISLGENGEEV
# D(2) dopamine receptor = D(2) dopamine receptor (Rattus norvegicus, UniProt P61169); assay: Binding affinity towards dopamine receptor D2 in rat striatal membranes; format: cell membranes, Striatum, Membrane
# Sequence of D(2) dopamine receptor (P61169 whole entry): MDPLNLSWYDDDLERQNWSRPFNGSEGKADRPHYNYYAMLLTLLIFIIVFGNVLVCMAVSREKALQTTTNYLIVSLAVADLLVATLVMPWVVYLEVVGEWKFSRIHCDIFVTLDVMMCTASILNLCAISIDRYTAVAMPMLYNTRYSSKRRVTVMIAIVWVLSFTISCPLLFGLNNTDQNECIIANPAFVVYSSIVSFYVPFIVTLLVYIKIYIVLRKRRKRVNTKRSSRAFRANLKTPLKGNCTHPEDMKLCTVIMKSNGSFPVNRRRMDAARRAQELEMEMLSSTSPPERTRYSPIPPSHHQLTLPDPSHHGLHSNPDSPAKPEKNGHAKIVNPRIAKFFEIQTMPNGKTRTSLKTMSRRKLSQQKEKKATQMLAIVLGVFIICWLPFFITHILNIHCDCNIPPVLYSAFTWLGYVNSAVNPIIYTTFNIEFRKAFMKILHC
Compound,Ki [7],Ki [8],Ki (D(2) dopamine receptor),other results
COc1cccc(C2CCC(N3CCN(c4ccccn4)CC3)CC2)c1 (trans isomer),–,–,–,Emax [1]: 95.9%; ED50 [2]: 0.721 µg/kg; pD2 [3]: 9.28; Selectivity [4]: 165; Selectivity [5]: 265; Selectivity [6]: 590
COc1cccc(C2CCC(N3CCN(c4cccc5ccccc45)CC3)CC2)c1 (stereo in doubt),74 nM,5540 nM,1310 nM,–
COc1cccc(C2CCC(N3CCN(c4ccccc4)CC3)CC2)c1 (stereo in doubt; cis),183 nM,2250 nM,2380 nM,–
COc1ccc2c(c1)CC(CCN1CCN(c3ccccn3)CC1)CC2 (stereo unspecified),0.16 nM,117 nM,1730 nM,–
COc1cccc(CCCCNCCOc2ccccn2)c1,39 nM,733 nM,> 850 nM,–
COc1cccc(C2CCC(NCCOc3ccccn3)CC2)c1 (cis isomer),373 nM,–,783 nM,–
COc1ccccc1C1CCC(N2CCN(c3ccccn3)CC2)CC1 (stereo in doubt; trans),0.2 nM,303 nM,243 nM,–
COc1cccc(C2=CCC(N3CCN(c4cccc5ccccc45)CC3)CC2)c1 (stereo unspecified),15 nM,986 nM,327 nM,–
COc1ccc(C2CCC(N3CCN(c4ccccn4)CC3)CC2)cc1 (trans isomer),0.046 nM,847 nM,792 nM,–
COc1cccc2c1CCC/C2=C\CCN1CCN(c2ccccn2)CC1,0.31 nM,60 nM,125 nM,–
CCCN(CCC)C1CCc2cccc(O)c2C1 (stereo unspecified),–,–,–,Emax [1]: 100%
COc1cccc(C2CCC(N3CCN(c4ccccc4)CC3)CC2)c1 (stereo in doubt; trans),0.026 nM,730 nM,910 nM,–
COc1cccc(C2CCC(N3CCN(c4cccc5ccccc45)CC3)CC2)c1 (trans isomer),0.22 nM,470 nM,70 nM,–
COc1cccc(C2CCC(N3CCN(c4ccccn4)CC3)CC2)c1 (cis isomer),815 nM,783 nM,> 850 nM,–
COc1ccc(C2CCC(N3CCN(c4ccccn4)CC3)CC2)cc1 (stereo in doubt),94 nM,786 nM,787 nM,–
COc1cccc(C2=CCC(N3CCN(c4ccccc4)CC3)CC2)c1 (stereo unspecified),–,5160 nM,2190 nM,–
COc1cccc(C2=CCC(N3CCN(c4ccccn4)CC3)CC2)c1 (stereo unspecified),536 nM,512 nM,1220 nM,–
COc1cccc(C2=CCC(N3CCN(c4ccccc4OC)CC3)CC2)c1 (stereo unspecified),7.1 nM,408 nM,2930 nM,–
COc1ccccc1C1CCC(N2CCN(c3ccccn3)CC2)CC1 (stereo in doubt; cis),480 nM,712 nM,2120 nM,–
COc1cccc(C2CCC(N3CCN(c4ccccc4OC)CC3)CC2)c1 (stereo in doubt; cis),79.6 nM,1050 nM,668 nM,–
COc1cccc2c1CCC/C2=C\CCNCCOc1ccccn1,0.71 nM,> 850 nM,> 850 nM,–
COc1cccc(C2CCC(N3CCN(c4ccccc4OC)CC3)CC2)c1 (stereo in doubt; trans),–,–,–,Emax [1]: 26.5%; pD2 [3]: 9.91; Selectivity [4]: 24; Selectivity [5]: 206; Selectivity [6]: 21
COc1ccc2c(c1)CCC(CN1CCN(c3ccccn3)CC1)C2 (stereo unspecified),676 nM,585 nM,> 850 nM,–
COc1ccc2c(c1)CCC(CNCCOc1ccccn1)C2 (stereo unspecified),59 nM,> 850 nM,> 850 nM,–
COc1cccc(C2CCC(NCCOc3ccccn3)CC2)c1 (stereo in doubt),–,–,–,Emax [1]: 82%; pD2 [3]: 7.46; Selectivity [4]: 53; Selectivity [5]: 88; Selectivity [6]: 37
COc1cccc(CCCCN2CCN(c3ccccn3)CC2)c1,23 nM,467 nM,750 nM,–
